Experimental findings from ChEMBL document CHEMBL1139898, “Structural effects on the phosphorylation of 3-substituted 1-beta-D-ribofuranosyl-1,2,4-triazoles by human adenosine kinase” (Bioorg Med Chem Lett, 2007) are described below.

Calls of active or inactive are those of the source. No cut-off for these calls is given here. Where only a bound is given, the exact number is not on record here.

Assay [1] has as its target Adenosine kinase (Homo sapiens) (UniProt P55263). As to the kind of experiment: Activity of human adenosine kinase relative to ribavirin. The arrangement: concentration or dose not given beside the values. The essentials:
(§1)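 Aliquots at 0, 1, 2, 4 h quenched with perchloric acid, neutralized, monophosphate resolved by anion-exchange HPLC (ammonium phosphate gradient), UV at λmax; conversion kept <10%, linear.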

For assay [2] the target is unchanged. As to the kind of experiment: Inhibition of human adenosine kinase ribavirin phosphorylation activity. The essentials:
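Human adenosine kinase (clone 20-1) in Hepes pH 6.0 buffer with KCl, MgCl₂, 1 mM ATP, BSA, deoxycoformycin at 37 °C; 0.1 μM ribavirin initial substrate with test compound at 400 μM; ribavirin monophosphate formation followed by timed aliquots, acid quench and anion-exchange HPLC with UV detection.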

Assay [3] has the same target. As to the kind of experiment: Specific activity of human adenosine kinase. In short, it runs like this:
as §1

Adenosine kinase (Homo sapiens), sequence (P55263 2-362 limits assumed): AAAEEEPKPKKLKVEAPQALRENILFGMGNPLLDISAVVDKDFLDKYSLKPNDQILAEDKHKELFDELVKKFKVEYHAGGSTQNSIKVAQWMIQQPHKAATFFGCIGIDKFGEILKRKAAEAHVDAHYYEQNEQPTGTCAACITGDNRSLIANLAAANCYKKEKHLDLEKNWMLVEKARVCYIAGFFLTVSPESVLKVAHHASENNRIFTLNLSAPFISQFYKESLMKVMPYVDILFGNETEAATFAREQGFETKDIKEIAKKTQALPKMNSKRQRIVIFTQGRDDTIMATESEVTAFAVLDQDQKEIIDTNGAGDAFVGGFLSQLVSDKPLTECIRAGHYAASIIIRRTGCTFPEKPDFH

With `O=[N+]([O-])c1ncn([C@@H]2O[C@H](CO)[C@@H](O)[C@H]2O)n1`, the Activity in assay [1] came to 18%; in assay [3] it was 36 nmol/mg/h. Moreover, the result in assay [2] was inactive.
As for `NC(=O)c1ncn([C@@H]2O[C@H](CO)[C@@H](O)[C@H]2O)n1`, the Activity in assay [3] was found to be 203 nmol/mg/h.
Regarding `CNC(=O)c1ncn([C@@H]2O[C@H](CO)[C@@H](O)[C@H]2O)n1`, the figures for the Activity in assay [1] and in assay [3] were 9% and 19 nmol/mg/h, respectively. For the same compound, the outcome in assay [2] was inactive.
In the same order, the values of `CC(=O)c1ncn([C@@H]2O[C@H](CO)[C@@H](O)[C@H]2O)n1` are 10%, 20 nmol/mg/h and “inactive”.
The like results for `O=C(O)c1ncn([C@@H]2O[C@H](CO)[C@@H](O)[C@H]2O)n1` were, in that order, < 2%, < 4 nmol/mg/h and “inactive”.
The like results for `C/N=C(/N)c1ncn([C@@H]2O[C@H](CO)[C@@H](O)[C@H]2O)n1` were, in that order, 5%, 11 nmol/mg/h and “inactive”.
With `COC(=N)c1ncn([C@@H]2O[C@H](CO)[C@@H](O)[C@H]2O)n1`, the Activity in assay [1] is < 2%; in assay [3], < 4 nmol/mg/h. Moreover, the result in assay [2] was inactive.
The like results for `CC(=O)Nc1ncn([C@@H]2O[C@H](CO)[C@@H](O)[C@H]2O)n1` were, in that order, < 2%, < 4 nmol/mg/h and “inactive”.
